Source: PubChem (Broad Institute)
PglD inh – blocks C. jejuni PglD acetyltransferase activity. purified PglD enzyme, DTNB colorimetric CoA detection. inhibition, % at 12.5 µM. 360,000 tested, 0.098% active. AID 602405; in the data active means inhibition above about 16%, passing the limit was not always enough; inconclusive means no clear call, values can overlap the other calls
Rtt109 HAT inh – inhibitors of Candida albicans Rtt109/Vps75 histone acetyltransferase. Q5AAJ8. inhibition, % at 34.9 µM. purified Rtt109/Vps75, ThioGlo CoA-SH fluorescence, 4 h. 330,000 tested, 0.16% active;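 active means inhibition of at least 50% in every replicate; inconclusive means best replicate reaches 50% inhibition but some replicates fall short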
Target sequence (Q5AAJ8 whole entry, looked up): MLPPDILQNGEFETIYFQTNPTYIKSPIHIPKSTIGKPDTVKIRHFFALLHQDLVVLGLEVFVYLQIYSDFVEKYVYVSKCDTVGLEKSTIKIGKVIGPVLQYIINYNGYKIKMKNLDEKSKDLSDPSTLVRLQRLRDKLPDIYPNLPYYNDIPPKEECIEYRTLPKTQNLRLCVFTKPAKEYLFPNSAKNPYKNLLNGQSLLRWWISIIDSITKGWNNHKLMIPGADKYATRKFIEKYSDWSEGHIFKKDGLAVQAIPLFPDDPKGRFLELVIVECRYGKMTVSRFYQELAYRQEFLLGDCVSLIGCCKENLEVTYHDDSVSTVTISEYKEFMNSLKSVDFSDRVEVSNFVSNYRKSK
SR-BI DiI inh – mouse SR-BI HDL lipid transfer inhibition. ldlA[mSR-BI] CHO cells, DiI-HDL uptake fluorescence, 3 h. Q61009. inhibition, % at 12.5 µM. 320,000 tested, 0.96% active;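 active means mean replicate inhibition of at least 70% and a set share of replicates each scoring 70 or more; inconclusive means meets just one of the two criteria; inactive means fails both criteria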;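 further: 0% = median of neutral control wells and 100% = median of positive control wells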
N-glyco inh – N-linked glycosylation inhibition | 360,000 tested, 0.23% active | AID 588692 | reporter increase, % at 12.5 µM | D54 ERlucT glycosylation luciferase reporter, 24 h; percent of 100 nM tunicamycin response;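 active means mean luciferase reporter signal, scaled so untreated is 0 and the glycosylation-blocking control 100, at or above a set limit in every replicate; inconclusive means mean reaches the limit but not every replicate does; inactive means mean below the limit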;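 further: luciferase carries N-glycosylation sites so blocking glycosylation raises the light; 0% = median of neutral control wells and 100% = median of 100 nM tunicamycin wells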
SR-BI uptake up – enhances SR-BI lipid uptake from DiI-HDL; 320,000 tested, 0.096% active; activation, % at 12.5 µM; CHO ldlA[mSR-BI] cells, DiI-HDL uptake fluorescence, 3 h; 100 = double the neutral-control signal; AID 504775;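 active means mean replicate activation of at least 60% and every replicate at or above 60%; inconclusive means mean or all-replicate condition met, but not both; inactive means mean below 60% and not all replicates reaching 60%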;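 further: 0% = median plate neutral-control signal and 100% = twice that signal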
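Test system: SR-BI-overexpressing, LDLR-lacking CHO cells; Also added: labelled HDL, 10 µg/mL; Measured by: bottom-read cell fluorescence after medium removal, ex 550/em 595 nm; Timing: 3 h uptake period with compound, 37 °C; Buffer or medium: F12, 0.5% BSA, 25 mM HEPES; Doses: single compound concentration, delivered by pin transfer.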
HIV Env fusion – HIV envelope-mediated fusion inhibition; HeLa-JRFL Env/CEM21 cell fusion, luciferase; AID 651610; 360,000 tested, 1.1% active; inhibition, % at 12.3 µM;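 active means mean replicate inhibition score of at least 50 and every replicate individually at or above 50; inconclusive means only one of the two criteria met; inactive means mean below 50 and not all replicates reaching 50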;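 further: 0% = plate neutral controls and 100% = maraviroc near 300 nM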
The depositor's hits bear a star; ? = inconclusive; nt = no result given; [ ] = remark or other dose. Most compounds without a hit are left out; they make up all but 1.9% or so of the library.

SMILES	PglD inh	Rtt109 HAT inh	SR-BI DiI inh	N-glyco inh	SR-BI uptake up	HIV Env fusion
CCC(=O)N1CCN(c2ccc(-n3c(=O)ccc4cnc5ccc(-c6cnc7ccccc7c6)cc5c43)cc2C(F)(F)F)CC1	nt	nt	nt	nt	nt	59*
COc1cccc(-c2ccc3c(c2)O[C@H](CN(C)C)[C@H](C)CN([C@H](C)CO)S3(=O)=O)c1	1	nt	nt	nt	nt	5[16.7 µM]
CN(C)CCCNC(=O)C[C@H]1C=C[C@H](NS(=O)(=O)c2ccc(F)cc2)[C@H](CO)O1	0	nt	nt	nt	nt	-11[16.7 µM]
O=c1[nH]c2ccc(NCc3ccccc3OCc3ccc(Cl)cc3)cc2[nH]1	5	2	72*	-1	-72	0
CCN(CC)c1ccc(N=Cc2cc(Br)ccc2O)cc1	nt	59*	16	1	-16	18
O=C(c1ccc2c(c1)OCO2)N(Cc1ccco1)C1(C(=O)NC2CCCCC2)CCCCC1	-2	14	32	-3	-32	88*
O=C(c1ccccc1)c1c[nH]c2ccccc12	-6	-2	-20	1	20	-2
CC(C)(C)OC(=O)NCCCC[C@H](NC(=O)c1[nH]cnc1C(=O)Nc1ccc(CNC(=O)OC(C)(C)C)cc1)C(=O)OC(C)(C)C	nt	nt	nt	nt	nt	72*
COc1ccc2cc3c(N)nn(C(=O)c4ccc(F)cc4)c3nc2c1	nt	5	nt	-13	nt	63*
O=C(Nc1ccc(N2CCCC2)c(Cl)c1)c1cccc(-c2cc3ccccc3oc2=O)c1	nt	-11	87*	-1	-87	-15
O=C(C[C@@H]1C=C[C@@H](NC(=O)c2ccccc2)[C@H](CO)O1)NCc1ccc(Oc2ccccc2)cc1	2	nt	nt	nt	nt	57*[16.7 µM]
Cc1ccc(C)c(N2CCN(C(=S)Nc3ccc4nc(N5CCN(C)CC5)cc(C)c4c3)CC2)c1	-5	7	35	-10	-35	23
O=C(c1ccccn1)N1C[C@H]2[C@@H](c3ccccc31)[C@@H](CO)N2C(=O)Cc1ccccc1	-1	nt	nt	nt	nt	nt
C[C@H]1CN([C@@H](C)CO)C(=O)c2cc(NC(=O)C3CC3)ccc2O[C@@H]1CN(C)S(=O)(=O)c1cccs1	0	nt	nt	nt	nt	-1[16.7 µM]
C[C@H]1CN([C@@H](C)CO)C(=O)c2cc(NS(=O)(=O)c3ccccc3)ccc2O[C@@H]1CN(C)S(=O)(=O)c1cccs1	5	nt	nt	nt	nt	-2[16.7 µM]
COc1ccc(C(=O)Nc2ccc3c(c2)C(=O)N(C)C[C@@H](OC)[C@H](C)CN(C(C)=O)[C@H](C)CO3)cc1	-4	nt	nt	nt	nt	nt
C[C@H](CO)N1C[C@H](C)[C@H](CN(C)S(=O)(=O)c2ccc(F)cc2)Oc2ccc(NC(=O)Cc3cn(C)c4ccccc34)cc2CC1=O	2	nt	nt	nt	nt	56*[16.7 µM]
O=C(C[C@H]1CC[C@@H]2[C@H](COC[C@H](O)CN2Cc2cccc(-c3ccncc3)c2)O1)N1CCN(c2ccccc2)CC1	-3	nt	nt	nt	nt	nt
C[C@@H]1CCCCO[C@@H](CN(C)S(C)(=O)=O)[C@@H](C)CN([C@@H](C)CO)C(=O)c2cc(NS(=O)(=O)c3ccc(F)cc3)ccc2O1	5	nt	nt	nt	nt	19[16.7 µM]
COC(=O)N/N=C/c1cc(Cl)c(OCc2ccc(F)cc2)c(OC)c1	-5	3	34	-4	-34	-16
CCN1/C(=C/c2ccc3cc(C)ccc3[n+]2CC)Sc2ccccc21	nt	?	62	0	-62	-29
COc1ccc(NC(=O)N(C)C[C@H]2Oc3ncc(-c4ccc(C#N)cc4)cc3C(=O)N([C@H](C)CO)C[C@@H]2C)cc1	-2	nt	nt	nt	nt	-8[16.7 µM]
O=C(NC12CC3CC(CC(C3)C1)C2)N(Cc1ccccc1)Cc1ccncc1	5	-12	-11	-3	11	62*
CC(C)(C)CC(C)(C)N=C1Nc2cc(Cl)c(Cl)cc2NC12C[C@H]1CCC(=O)N3CC[C@@H](C2)[C@@H]13 (stereo not given in full)	-4	5	32	-5	-32	58*
CCOc1ccc(-c2c(C(=O)N/N=C/c3c[nH]c4ccccc34)nnn2-c2nonc2N)cc1	-1	0	88*	2	-88	10
C[C@@H]1CN([C@@H](C)CO)C(=O)c2cc(NC(=O)c3ccccc3)ccc2O[C@@H](C)CCCCO[C@H]1CN(C)Cc1ccc(C(=O)O)cc1	6	nt	nt	nt	nt	62*[16.7 µM]
O=S(=O)([N-]c1nc2ccccc2nc1-n1cc[n+](Cc2ccccc2)c1)c1ccccc1	2	-2	-42	40*	42	-46
CCCCCCSc1ccc(-c2nc3ccc(C)cn3c2NCc2ccccc2)cc1	-1	-7	19	-3	-19	?
